{"source": "the RNAGym collection of RNA variant scans (doi:10.1101/gad.245936.114)", "parents": {"B1": {"name": "tRNA (parent)", "chain": "CUCUCGGUAGCCAAGUUGGUUUAAGGCGCAAGACUUUAAUUUAUCACUACGAAAUCUUGAGAUCGGGCGUUCGACUCGCCCCCGGGAGAUUUUUUCCUCGAGCAA"}}, "note": "Variants at the floor of the assay were thinned out."}
{"variants_of": "B1", "assay": "nonsense suppression (GFP-seq) (ratio to wild type); higher = more function; SUP4oc tRNA, yeast GFP reporter sort-seq", "method_in_brief": "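Nonsense suppression (GFPSEQ) is the median GFP/RFP ratio of each sorting bin, weighted by the variant's estimated share of cells in that bin and expressed relative to the unmutated parent tRNA. Yeast strains carried genome-integrated variants of an ochre-suppressor tRNA from a library with ~3% random mutations, plus a galactose-driven GFP ochre reporter and RFP, and were grown in raffinose/galactose medium containing 80 mg/L adenine. Cells were sorted into GFP/RFP bins, each bin was Illumina-sequenced (phred ≥30), and variants were kept only with ≥100 reads and ≥30 cells.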"}
{"variant": "CUCUCGCUAGCCAAGUUGGUUUAAGGCGCACCACUUUAAUUUAUCACUACGAAAUCUUGAGAUCGGGCGUUCGACUCGCCCCCGGGAGAUUUUUUCCUCGAGCAA", "note": "[G7C A31C G32C]", "nonsense suppression": "≤ 0.026"}
{"variant": "CUCUCGCUAGCCAAGUUGGUUUAAGGCGCAAGACUUUAAUUUAUCACUACGAAAUCAUGAGAUCGGGCGUUCGACUCGCCCCCGGGAGAUUUUUUCCUCGAGCAA", "note": "[G7C U57A]", "nonsense suppression": "≤ 0.026"}
{"variant": "CUCUCGCUAGCAAAGUUGGUUUAAGGCGCAAGACUUUAAUUUAUCACUACGAAAUCUUGAGAUCGGGCGUGCGACCCGCCCCCGGGAAAUUUUUUCCUCGAGCAA", "note": "[G7C C12A U71G U76C G88A]", "nonsense suppression": "≤ 0.026"}
{"variant": "CUCUCGCUAGCCAAGUUGGUUUAAGGCGCAAGACUUUAAUUUAUCACUACGAAACCUUGAGAUCGGGCGUUCGACUCGCCCCCGGGAGAUUUUUUCCUCGAGCAA", "note": "[G7C U55C]", "nonsense suppression": 0.0823}
{"variant": "CUCUCGUUAGCCAAGUUGGUUUAAGGCGCAAGACUUUAAUUUAUCACUACGAACUCUUGAGAUCGGGCGUUCGACUCGCCCCCGGGAGAUUUUUUCCUCGAGCAA", "note": "[G7U A54C]", "nonsense suppression": 0.0394}
{"variant": "CUCUCGUUAGCCAAGUUGGUUUAAGGCGCGAGACUUUAAUUUAUCACUACGAAAUCUUGAGAUCGGGCGUUCGACUCGCCCCCGGGAGAUUUUUUCCUCGAGCAA", "note": "[G7U A30G]", "nonsense suppression": "≤ 0.026"}
{"variant": "CUCUCGCUAGCCAAGUUGGUUUAAGGCGCAAGUCUUUAAUUUAUCACUACGAAAUCUUGAGAUCGGGCGUUCAACUCGCCCCCGGGAGAUUUUUUCCUCGAGCAA", "note": "[G7C A33U G73A]", "nonsense suppression": "≤ 0.026"}
{"variant": "CUCUCGCUAGCCAAGUUGGUUCAAGACGCAAGACUUUAAUUUAUCACUACGAAAUCUUGAGAUCGGGCGUUCGACUCGCCCCCGGGAGAUUUUUUCCUCGAGCAA", "note": "[G7C U22C G26A]", "nonsense suppression": "≤ 0.026"}
{"variant": "CUCUCGCUAGCCAAGUUGGUUUAAGGCGGGAGACUUUAAUUUAUCACUACGAAAUCUUGAUAUCGGGCGCUCGACUCGCCCCCGCGAGAUUUUUUCCUCGAGCAA", "note": "[G7C C29G A30G G61U U70C G85C]", "nonsense suppression": "≤ 0.026"}
{"variant": "CUCUCGUUAGCCGAGUAGGUUUAAGGCGCAAGACUUUAAUUUAUCACUACGAAAUCUUGAGAUCGGGCGUUCGACUCGCCCCCGGGAGAUUUUUUCCUCGAGCAA", "note": "[G7U A13G U17A]", "nonsense suppression": "≤ 0.026"}
{"variant": "CUCUCGCUAGCCAAGUUGCUUUAAGGCGCAAGACUUUAAUUUAUCACUACGAAAUCUUGAGAUCGUGCCUUCGACUCGCCCCCGGGAGAUUUUUUCCUCGAGCAA", "note": "[G7C G19C G66U G69C]", "nonsense suppression": "≤ 0.026"}
{"variant": "CUCUCGUUUGCCAAGUUGGUUUAAGGCGCAUGACUUUAAUUUAUCACUACGAAAUCUUGAGAUCGGGCGUUCGACUCGCCCCCGGGAGAUUUUUUCCUCGAGCAA", "note": "[G7U A9U A31U]", "nonsense suppression": "≤ 0.026"}
{"variant": "CUCUCGCUAGCCACGUUGGUUUAAGGCGCAAGACUUUAAUUUAUCACUACGAAAUCUUGAUAUCGGGCGUUCGUCUCGCCCCCGGGGGAUUUUUUCCUCGAGCAA", "note": "[G7C A14C G61U A74U A87G]", "nonsense suppression": "≤ 0.026"}
{"variant": "CUCUCGUUAGCCAAGUUGGUUUAAGGCGCAAGACUUUAAUUUAUCACUACGAAAUCUUGAGAUCGGGCGUUCGACUCGCCCCCGGGUGAUUUUUUCCUCGAGCAA", "note": "[G7U A87U]", "nonsense suppression": "≤ 0.026"}
{"variant": "CUCUCGCUAGGCAAGUUGGUUUAAGGCGCAAGACUUUAAUUUAUCACUACGAAAUCUUGAGAUCGGGCGUUCGACUCGACCCCGGGAGAUUUUUUCCUCGAGCAA", "note": "[G7C C11G C79A]", "nonsense suppression": "≤ 0.026"}
{"variant": "CUCUCGCUAGCCAAGUUGGUUUAAGGCGCAAGACUUUAAUUUAUCACUACGAAAUCUUGUAAUCGGGCGUUCGACUCGCCCGCGGGAGAUUUUUUCCUCGAGCAA", "note": "[G7C A60U G61A C82G]", "nonsense suppression": 0.0263}
{"variant": "CUCUCGUUAGCCAAGUUGGUUUAAGGCGCAAGACUUUAAUUUAUCACUACGAAUUCUUGAGACCGGGCGUUCGACUCGCCCCCGGGAUAUUUUUUCCUCGAGCAA", "note": "[G7U A54U U63C G88U]", "nonsense suppression": "≤ 0.026"}
{"variant": "CUCUCGCUAGCCAAGUUGGUUUAAGGCGCAAGACUUUAAUUUAUCACUACGAAAUCUUGAGAUCGGGCGUUCGACCCGCCCCCGGGAGAUUUUUUCCUCGAGCAA", "note": "[G7C U76C]", "nonsense suppression": "≤ 0.026"}
{"variant": "CUCUCGCUAGCCAGGUUGGUUAAUGGCGCAAGACUUUAAUUUAUCACUACGAAAUCUUGAGAUCGGGCGUUCGACUCGCCCCCGCGAGAUUUUUUCCUCGAGCAA", "note": "[G7C A14G U22A A24U G85C]", "nonsense suppression": "≤ 0.026"}
{"variant": "CUCUCGCUAGCCAAGUUGGUUUAAGGCGGAAGACUUUAAUUUAUCACUACGAAAUCUUGAGAUCGGGCGUUCGACUCGCCCCCGGGAGAUUUUUUCCUCGAGCAA", "note": "[G7C C29G]", "nonsense suppression": "≤ 0.026"}
{"variant": "CUCUCGCUAGCCAAGUUGGUUUAAGGCGCAAGACGUUAAUUUAUCACUACGAAAUCUUGAGAUCGGGCGUUCGACUCGCCCCCGGGAGAUUUUUUCCUCGAGCAA", "note": "[G7C U35G]", "nonsense suppression": "≤ 0.026"}
{"variant": "CUCUCGCUAGCCAAGUUGGUUUAAGGCGCAAGACGUUAAUUUAUCACUACGAAAUCUUGAGCUCGGGCGUUCGACUCGCCCCCGGGAGAUUUUUUCCUCGAGCAA", "note": "[G7C U35G A62C]", "nonsense suppression": "≤ 0.026"}
{"variant": "CUCUCGCUUGCCAAGUUGGUUUAAGGCGCAAGACUUUAAUUUAUCACUACGAAAUCUUGAGAUCGGGCGUUCGACUCGCCCCCGGGAGAUUUUUUCCUCGAGCAA", "note": "[G7C A9U]", "nonsense suppression": 0.0428}
{"variant": "CUCUCGCUAGCCAAGUUGGUGUAAGGCGCAAGACUUUAAUUUAUCACUACGAAAUCUUGAGAUCGGGCGUUCGACUCGCCCCCGGGAGAUUUUUUCCUCGAGCAA", "note": "[G7C U21G]", "nonsense suppression": 0.0521}
{"variant": "CUCUCGUUCGCCAAGCUGGUUUAAGGCGCAAGACUUUAAUUUAUCACUACGAAAUCCUGAGAUCGGGCGUUCGACUCGCCCCCGGGAGAUUUUUUCCUCGAGCAA", "note": "[G7U A9C U16C U57C]", "nonsense suppression": "≤ 0.026"}
{"variant": "CUCUCGCUAACCAAGUUGGUUUAAGGCGCAAGACUUUAAUUUAUCACUACGAAAUCUUGAGAUCGGGGGUUCGACUCGCCCCCGGGAGAUUUUUUCCUCGAGCAA", "note": "[G7C G10A C68G]", "nonsense suppression": "≤ 0.026"}
{"variant": "CUCUCGCUAGCCAAGUUGGUUUAAGGCGCAAGACUUUAAUUUAUCACUACGAAAUCUUGAGAUCGGGCGUUCUACUCGCCCCCGGGAGAUUUUUUCCUCGAGCAA", "note": "[G7C G73U]", "nonsense suppression": "≤ 0.026"}
